According to ChEMBL document CHEMBL4602689, “Absolute Configuration and Antibiotic Activity of Piceamycin” (J Nat Prod, 2020):
pIC50: −log10 of the molar value. Calls of active or inactive are those of the source. No cut-off for these calls is given here.

Tests used:
Bacillus thuringiensis = assay: Antibacterial activity against Bacillus thuringiensis KACC 10168 assessed as reduction in microbial growth after 24 hrs by two-fold serial dilution method; assay type: functional; conditions: KACC 10168, 24 h
Method in brief: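 Bacteria grown overnight in tryptic soy broth at 28 °C, centrifuged and washed twice in sterile water. Compounds in DMSO were serially diluted 2-fold in TSB from 128 to 0.015 μg/mL. Final inoculum was 5 × 10⁴ cfu/mL, incubated 24 h at 28 °C. MIC taken as the lowest concentration inhibiting growth. Controls were ampicillin, tetracycline, streptomycin and DMSO.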

Escherichia coli = assay: Antibacterial activity against Escherichia coli ATCC 25922 assessed as reduction in microbial growth after 24 hrs by two-fold serial dilution method; assay type: functional; conditions: ATCC 25922, 24 h
Method in brief: (§1)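 Strains grown overnight in Mueller–Hinton broth at 37 °C, centrifuged and washed twice in sterile water. DMSO stocks were 2-fold serially diluted in MHB (128 to 0.015 μg/mL). Final inoculum was 5 × 10⁴ cfu/mL, incubated 24 h at 37 °C. MIC is the lowest concentration inhibiting growth. Controls were ampicillin, tetracycline, streptomycin and DMSO.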

A549 = assay: Antiproliferative activity against human A549 cells assessed as reduction in cell viability by sulforhodamine B assay; assay type: functional, cell-based
Method in brief: (§2)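 Cells kept in RPMI 1640 with 10% heat-inactivated FBS plus penicillin, streptomycin and amphotericin B, at 37 °C and 5% CO₂. Cells seeded in 96-well plates and treated for the indicated times; zero-day controls read after 30 min. Fixed, stained with 0.4% SRB in 1% acetic acid, dye dissolved in 10 mM Tris pH 10.0, A515 read. IC50 by nonlinear regression.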

MDA-MB-231 = assay: Antiproliferative activity against human MDA-MB-231 cells assessed as reduction in cell viability by sulforhodamine B assay; assay type: functional, cell-based
Method in brief: (§3)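 Cells kept in DMEM with 10% heat-inactivated FBS plus penicillin, streptomycin and amphotericin B, at 37 °C and 5% CO₂. SRB assay: cells seeded in 96-well plates and treated for the indicated times, with 30-min zero-day controls. Fixed, stained with 0.4% SRB in 1% acetic acid, solubilized in 10 mM Tris pH 10.0, absorbance at 515 nm. IC50 by nonlinear regression.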

HCT-116 = assay: Antiproliferative activity against human HCT116 cells assessed as reduction in cell viability by sulforhodamine B assay; assay type: functional, cell-based; method in brief: as §2
SNU-638 = assay: Antiproliferative activity against human SNU638 cells assessed as reduction in cell viability by sulforhodamine B assay; assay type: functional, cell-based; method in brief: as §2
Klebsiella pneumoniae = assay: Antibacterial activity against Klebsiella pneumoniae ATCC 10031 assessed as reduction in microbial growth after 24 hrs by two-fold serial dilution method; assay type: functional; conditions: ATCC 10031, 24 h; method in brief: as §1
Enterococcus faecium = assay: Antibacterial activity against Enterococcus faecium ATCC 19434 assessed as reduction in microbial growth after 24 hrs by two-fold serial dilution method; assay type: functional; conditions: ATCC 19434, 24 h; method in brief: as §1
Salmonella enterica = assay: Antibacterial activity against Salmonella enterica ATCC 14028 assessed as reduction in microbial growth after 24 hrs by two-fold serial dilution method; assay type: functional; conditions: ATCC 14028, 24 h; method in brief: as §1
Enterococcus faecalis = assay: Antibacterial activity against Enterococcus faecalis ATCC 19433 assessed as reduction in microbial growth after 24 hrs by two-fold serial dilution method; assay type: functional; conditions: ATCC 19433, 24 h; method in brief: as §1
Proteus hauseri = assay: Antibacterial activity against Proteus hauseri NBRC 3851 assessed as reduction in microbial growth after 24 hrs by two-fold serial dilution method; assay type: functional; conditions: NBRC 3851, 24 h; method in brief: as §1
Staphylococcus aureus = assay: Antibacterial activity against Staphylococcus aureus ATCC 25923 assessed as reduction in microbial growth after 24 hrs by two-fold serial dilution method; assay type: functional; conditions: ATCC 25923, 24 h; method in brief: as §1
K562 = assay: Antiproliferative activity against human K562 cells assessed as reduction in cell viability by sulforhodamine B assay; assay type: functional, cell-based; method in brief: as §2
SK-HEP1 = assay: Antiproliferative activity against human SKHEP1 cells assessed as reduction in cell viability by sulforhodamine B assay; assay type: functional, cell-based; method in brief: as §3
Aspergillus fumigatus = assay: Growth inhibition of Aspergillus fumigatus HIC 6094; assay type: functional, organism-based
Trichophyton rubrum = assay: Growth inhibition of Trichophyton rubrum NBRC 9185; assay type: functional, organism-based
[1] = test system: Trichophyton mentagrophytes; assay: Growth inhibition of Trichophyton mentagrophytes IFM 40996; assay type: functional, organism-based
Candida albicans = assay: Growth inhibition of Candida albicans ATCC 10231; assay type: functional, organism-based

SMILES | MIC (Bacillus thuringiensis) [µg/mL] | MIC (Escherichia coli) [µg/mL] | pIC50 (A549) | pIC50 (MDA-MB-231) | pIC50 (HCT-116) | pIC50 (SNU-638) | MIC (Klebsiella pneumoniae) [µg/mL] | MIC (Enterococcus faecium) [µg/mL] | MIC (Salmonella enterica) [µg/mL] | MIC (Enterococcus faecalis) [µg/mL] | MIC (Proteus hauseri) [µg/mL] | MIC (Staphylococcus aureus) [µg/mL] | pIC50 (K562) | pIC50 (SK-HEP1) | growth inhibition (GI) (Aspergillus fumigatus) | growth inhibition (GI) (Trichophyton rubrum) | growth inhibition (GI) [1] | growth inhibition (GI) (Candida albicans)
CN[C@@H]1[C@H](O[C@H]2[C@H](O[C@H]3[C@H](O)[C@@H](O)[C@H](N=C(N)N)[C@@H](O)[C@@H]3N=C(N)N)O[C@@H](C)[C@]2(O)C=O)O[C@@H](CO)[C@H](O)[C@H]1O [STREPTOMYCIN] | 130 | – | – | – | – | – | – | – | – | – | – | – | – | – | – | – | – | –
CC1=C/C[C@@H](O)CC(=O)/C=C/C=C/C=C\C=C\C=C/[C@@H](C)CNC(=O)\C=C/C=C\C=C\1 | 380 | > 130 | 6.11 | 6.00 | 6.00 | 6.07 | > 130 | 130 | 130 | > 130 | 130 | > 130 | 6.02 | 5.73 | – | – | – | –
C[C@@H]1\C=C/C=C/C=C\C=C\C=C\C(=O)C2=C(O)C(=O)C[C@@]2(C)/C=C/C=C\C=C/C(=O)NC1 | 3.2 | > 130 | 6.55 | 6.18 | 6.66 | 6.42 | > 130 | 5.3 | 0.083 | 32 | 0.025 | 0.025 | 6.13 | 6.49 | inactive | inactive | inactive | inactive
CC1(C)S[C@@H]2[C@H](NC(=O)[C@H](N)c3ccccc3)C(=O)N2[C@H]1C(=O)O [AMPICILLIN] | – | 16 | – | – | – | – | > 130 | 1 | 0.25 | 0.5 | 0.03 | 0.17 | – | – | – | – | – | –
COc1cc([C@@H]2c3cc4c(cc3[C@@H](O[C@@H]3O[C@@H]5CO[C@@H](C)O[C@H]5[C@H](O)[C@H]3O)[C@H]3COC(=O)[C@H]23)OCO4)cc(OC)c1O [ETOPOSIDE] | – | – | 6.22 | 5.48 | 5.87 | 6.28 | – | – | – | – | – | – | 6.01 | 6.42 | – | – | – | –
CC1=C\C[C@@H](O)CC(=O)/C=C/C=C/C=C\C=C\C=C/[C@@H](C)CNC(=O)\C=C/C=C/C=C/1 | – | – | – | – | – | – | – | – | – | – | – | – | – | – | inactive | inactive | inactive | inactive
CN(C)[C@@H]1C(O)=C(C(N)=O)C(=O)[C@@]2(O)C(O)=C3C(=O)c4c(O)cccc4[C@@](C)(O)[C@H]3C[C@@H]12 [TETRACYCLINE] | – | – | – | – | – | – | 0.44 | – | – | – | – | – | – | – | – | – | – | –
